Laboratory results from ChEMBL document CHEMBL1158066, “Phytochemical constituents from Salsola tetrandra” (J Nat Prod, 2006).
Converted amounts (≈) assume the structure as drawn.

What was measured:
Pseudomonas aeruginosa = assay: Antibacterial activity against Pseudomonas aeruginosa ATCC 27853 by microdilution method; type: functional
Method in brief: (§1)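 Liquid-medium broth microdilution. Strains kept at -70 °C in glycerol Mueller-Hinton broth; fresh subcultures used for each run. Final inoculum (1-5) × 10^5 cfu/mL. MIC taken as the lowest concentration preventing visible growth. MBC taken as the concentration killing ≥99.9% of the initial inoculum, confirmed by subculturing dilutions onto TSA agar at 30 °C for 18-24 h.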

[1] = test system: Staphylococcus epidermidis; assay: Antibacterial activity against Staphylococcus epidermidis NCIMB 8853 by microdilution method; type: functional; method in brief: as §1
Micrococcus luteus = assay: Antibacterial activity against sMicrococcus luteus NCIMB 8166 by microdilution method; type: functional; method in brief: as §1
Staphylococcus aureus = assay: Antibacterial activity against Staphylococcus aureus ATCC 29213 by microdilution method; type: functional; method in brief: as §1
Escherichia coli = assay: Antibacterial activity against sEscherichia coli ATCC 35218 by microdilution method; type: functional; method in brief: as §1
[2] = Toxicity against Artemia salina; type: organism-based; settings: in vivo, read-out: ED50 (the source's name)
Method in brief: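 Brine shrimp lethality bioassay; the endpoint is death, reported as ED50 in µM.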

Row | SMILES | MIC (Pseudomonas aeruginosa) [mg/L] | MBC [1] [mg/L] | MIC [1] [mg/L] | MBC (Micrococcus luteus) [mg/L] | MIC (Micrococcus luteus) [mg/L] | MBC (Staphylococcus aureus) [mg/L] | MIC (Staphylococcus aureus) [mg/L] | MBC (Escherichia coli) [mg/L] | MIC (Escherichia coli) [mg/L] | LC50 [2] [µM]
1 | COc1cc(/C=C/C(=O)NC[C@@H](O)c2ccc(O)cc2)ccc1O | > 700 | > 700 | 600 (≈ 1820 µM) | 700 (≈ 2130 µM) | 400 (≈ 1210 µM) | 600 (≈ 1820 µM) | 200 (≈ 607 µM) | 700 (≈ 2130 µM) | 400 (≈ 1210 µM) | –
2 | CCCCCC(O)C(O)/C=C/C(O)CCCCCCCC(=O)O (centres undefined) | > 700 | > 700 | 600 (≈ 1820 µM) | 500 (≈ 1510 µM) | 400 (≈ 1210 µM) | > 700 | 500 (≈ 1510 µM) | – | > 700 | –
3 | COc1cc(O[C@@H]2O[C@H](CO)[C@@H](O)[C@H](O)[C@H]2O)cc(OC)c1OC | > 700 | > 700 | 600 (≈ 1730 µM) | > 700 | 500 (≈ 1440 µM) | > 700 | 700 (≈ 2020 µM) | – | > 700 | 28.9
4 | C=C[C@](C)(CC/C=C(\C)CO)O[C@@H]1O[C@H](CO)[C@@H](O)[C@H](O)[C@H]1O | > 700 | > 700 | 700 (≈ 2110 µM) | > 700 | 600 (≈ 1810 µM) | > 700 | 700 (≈ 2110 µM) | – | > 700 | 21.8
5 | CC/C=C\CC(O)C(O)/C=C/C(O)CCCCCCCC(=O)O (centres undefined) | > 700 | > 700 | 600 (≈ 1830 µM) | 500 (≈ 1520 µM) | 400 (≈ 1220 µM) | > 700 | 500 (≈ 1520 µM) | – | > 700 | –
6 | CC(=O)/C=C/[C@@]12O[C@]1(C)C[C@@H](O)[C@H](O[C@@H]1O[C@H](CO)[C@@H](O)[C@H](O)[C@H]1O)C2(C)C | > 700 | > 700 | 600 (≈ 1490 µM) | > 700 | 500 (≈ 1240 µM) | > 700 | 700 (≈ 1740 µM) | – | > 700 | 10.9
7 | COc1cc(/C=C/C(=O)NCCc2ccc(O)cc2)ccc1O [N-TRANS-FERULOYL TYRAMINE] | > 700 | – | > 700 | > 700 | 500 (≈ 1600 µM) | > 700 | 500 (≈ 1600 µM) | – | > 700 | –
8 | N#C[C@H](O[C@@H]1O[C@H](CO)[C@@H](O)[C@H](O)[C@H]1O)c1ccc(O)cc1 [TAXIPHYLLIN] | > 700 | > 700 | 500 (≈ 1610 µM) | 500 (≈ 1610 µM) | 200 (≈ 642 µM) | 700 (≈ 2250 µM) | 400 (≈ 1280 µM) | > 700 | 600 (≈ 1930 µM) | 0.96
